Results taken from PubChem BioAssay.
Active and inactive are the calls of the source.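 Rule for the calls, unless noted: active = visually confirmed hit in the image check and inhibition above 20%; inconclusive = visually confirmed hit but inhibition not above 20%; inactive = no visual hit in the image check.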

Assays:
[1] = inhibitors of TNFa-induced NFkB p65 translocation, primary screen, imaging, HUVEC, MLSMR starter and 10KST1 sets (AID 438;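 active = inhibition above 20% together with a positive visual image hit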;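 note: compound added about 3h40 before a 20 min TNFalpha stimulation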;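 for inhibition: signal is the nuclear over cytoplasmic p65 intensity ratio per well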); conditions: HUVEC TNFa-induced p65 nuclear translocation; cell count: measured here: nuclei count (cytotoxicity indicator), at 2.08 µM; inhibition: at 2 µM, stronger effect = higher value, 0% TNFa-plus-vehicle, 100% no-TNFa wells
[2] = inhibitors of E-selectin induction by TNFa, primary screen, imaging, HUVEC, immunofluorescence, MLSMR starter and 10KST1 sets (AID 487); conditions: HUVEC TNFalpha-induced E-selectin immunofluorescence imaging, at 2 µM; inhibition: stronger effect = higher value; nuclei count: measured here: cell number, toxicity;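 for inhibition: signal is fraction of cell area covered by stained E-selectin grains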;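 for nuclei count: 100% = median nuclei count of all wells on the same plate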
[3] = DUSP6 inhibitors restoring Erk phosphorylation by chemical complementation, primary imaging in DUSP6-transfected HeLa (AID 609;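 active = compounds giving at least 50% inhibition in the cell-based MKP-3 phosphatase rescue imaging test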;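 for inhibition: phospho-Erk level distribution per well compared with pooled transfected vehicle control wells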); conditions: HeLa MKP-3 transfected, phospho-Erk imaging KS statistic, at 10 µM, cells stimulated with TPA for 15 min
[4] = molecular target: Dual specificity protein phosphatase 6 (Homo sapiens) (UniProt Q16828); experiment: as above; conditions: HeLa MKP-3 transfected, phospho-Erk imaging KS statistic; at 10 µM; stronger effect = higher value; cells stimulated with TPA for 15 min
[5] = molecular target: Voltage-gated potassium channel subunit beta-2 (Rattus norvegicus) (UniProt P62483); experiment: KvBeta enzyme negative modulators, primary screen, biochemical, NADPH fluorescence (AID 622;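 active = fluorescence slope higher than the sample average by over 3 SD, cut at about -0.22 in these data, passing the limit was not always enough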;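 note: slope of raw intensity against log time taken from 70 to 1610 s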); conditions: recombinant KvBeta, 4-cyanobenzaldehyde reduction, at 10 µM, stronger effect = higher value
[6] = molecular target: Voltage-gated potassium channel subunit beta-2 (Rattus norvegicus) (UniProt P62483); experiment: KvBeta positive modulators, primary screen, biochemical, NADPH fluorescence (AID 623;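 active = NADPH fluorescence slope more negative than the mean of all samples by about 3 SD, 99.7% confidence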;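 note: fluorescence intensity change per second fitted from 20 to 320 s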); conditions: Recombinant KvBeta, NADPH fluorescence decrease slope, 10 min; at 10 µM; stronger effect = lower value
[7] = molecular target: Muscarinic acetylcholine receptor M4 (Homo sapiens) (UniProt P08173); experiment: compounds altering M4/GIRK thallium flux, either direction, primary screen, M4 allosteric agonist project, cell-based, HEK293 M4/GIRK, BTC-AM (AID 625;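 active = fluorescence slope after compound addition differing from the mean of all tested samples at 99.7% confidence, mostly higher but some lower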;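 note: thallium influx through GIRK channels coupled to M4 in HEK293 cells with BTC-AM dye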); conditions: at 10 µM, actives lie on both sides
Method in brief: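 Material – HEK293 cells with M4 receptor and GIRK channels · Buffer or medium – pH 7.3 thallium assay buffer · Doses – one dose, 10 µM final · Timing – cells overnight at 37 °C, BTC-AM loading 1 h, reads 2 min total · Measured by – kinetic fluorescence with BTC-AM dye · Controls – carbachol and DMSO controls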

[8] = inhibitors of larval lipid processing in zebrafish, primary screen, whole organism, PED6 fluorescence, gall bladder and intestine (AID 686;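 active = a full or partial loss of lipid-probe fluorescence in the fish gall bladder, intestine or both, judged by eye; inactive = no fluorescence loss, or compound toxic to the fish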;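 note: larvae 5 to 7 days old with five fish per well; signal comes from phospholipase A2 cleavage of quenched PED6 carried via bile; overnight exposure to compound and PED6 before scoring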); conditions: Zebrafish larvae PED6 lipid processing, fluorescence scoring; screened at 20 µM (by protocol)
Method in brief: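 system = live zebrafish larvae aged 5-7 days, whole organism | probe or stimulus = ingested quenched lipid PED6 at 100 nM | doses = 20 µM single dose | timing = overnight exposure | detection = fluorescence microscopy with visual scoring of gall bladder and intestine | read-out = visual per-well fluorescence inhibition score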

[9] = inhibitors of Chlamydomonas gravitaxis, primary screen, whole organism, Chlamydomonas reinhardtii, WT vs cilia-less mutant, absorbance, 96-well (AID 463189;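 active = inhibition at or above 50% relative to wild type and mutant plate controls; inactive = inhibition below 50%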;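 note: 0% = wild type cc124 cells in DMSO and 100% = ciliumless bld1 mutant cells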); conditions: OD600 absorbance, 2 days, at 10 µM, stronger effect = higher value
[10] = measured here: cell density z-score
[11] = measured here: nuclear c-Myc green intensity z-score
[12] = measured here: nuclear pErk red intensity z-score, stronger effect = higher value

Chain of Muscarinic acetylcholine receptor M4 (Homo sapiens) (P08173 whole entry, looked up): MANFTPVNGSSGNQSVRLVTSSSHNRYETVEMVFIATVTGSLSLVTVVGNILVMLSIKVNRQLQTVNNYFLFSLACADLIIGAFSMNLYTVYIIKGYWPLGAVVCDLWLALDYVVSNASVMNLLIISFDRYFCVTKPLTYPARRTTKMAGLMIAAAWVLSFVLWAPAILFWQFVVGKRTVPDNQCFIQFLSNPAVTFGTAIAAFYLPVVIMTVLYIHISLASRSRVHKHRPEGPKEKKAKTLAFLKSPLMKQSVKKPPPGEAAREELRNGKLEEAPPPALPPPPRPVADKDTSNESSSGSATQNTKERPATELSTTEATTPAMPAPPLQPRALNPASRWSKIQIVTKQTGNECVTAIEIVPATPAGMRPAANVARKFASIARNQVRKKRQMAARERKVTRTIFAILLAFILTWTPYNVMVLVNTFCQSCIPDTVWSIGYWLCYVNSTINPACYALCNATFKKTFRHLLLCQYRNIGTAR
Chain of Voltage-gated potassium channel subunit beta-2 (Rattus norvegicus) (P62483 whole entry, looked up): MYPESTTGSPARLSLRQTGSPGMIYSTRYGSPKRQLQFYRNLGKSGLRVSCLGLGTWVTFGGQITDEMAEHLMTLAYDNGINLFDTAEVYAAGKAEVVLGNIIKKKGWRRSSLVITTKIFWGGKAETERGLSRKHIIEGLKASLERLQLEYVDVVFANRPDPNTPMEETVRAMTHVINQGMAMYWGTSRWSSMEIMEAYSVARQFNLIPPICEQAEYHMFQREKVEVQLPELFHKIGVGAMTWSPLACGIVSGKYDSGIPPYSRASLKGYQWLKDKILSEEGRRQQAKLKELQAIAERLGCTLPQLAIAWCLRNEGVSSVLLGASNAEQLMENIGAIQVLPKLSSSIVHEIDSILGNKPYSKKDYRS
Chain of Dual specificity protein phosphatase 6 (Homo sapiens) (Q16828 whole entry, looked up): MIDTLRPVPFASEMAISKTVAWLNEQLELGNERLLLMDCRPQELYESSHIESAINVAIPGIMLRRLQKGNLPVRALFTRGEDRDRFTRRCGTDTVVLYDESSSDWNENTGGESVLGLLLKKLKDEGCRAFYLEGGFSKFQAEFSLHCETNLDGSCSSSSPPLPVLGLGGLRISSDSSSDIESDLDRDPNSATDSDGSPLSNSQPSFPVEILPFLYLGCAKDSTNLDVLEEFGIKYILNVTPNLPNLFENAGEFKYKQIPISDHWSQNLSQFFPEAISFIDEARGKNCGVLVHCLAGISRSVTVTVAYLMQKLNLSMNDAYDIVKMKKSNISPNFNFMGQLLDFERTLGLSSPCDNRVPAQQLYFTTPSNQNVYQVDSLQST

For CCC1CC2(C)NC(=O)c3c(sc4c3CC(C)(C)OC4)N2C1=O (centres undefined), the cell count [1] was 497, the inhibition [1] was -0.8% (inactive) and the inhibition [2] was -48.8% (inactive). It also gave a nuclei count [2] of 175%, a z-score [3, 10] of 0.444 and a z-score [3, 11] of 0.00352. The z-score [3, 12] was -0.401, the inhibition [4] was 1.98% (inactive) and the fluorescence slope [5] was -0.397 (inactive). For the same compound, the NADPH fluorescence slope [6] was 3.9e-06 (inactive), the fluorescence slope [7] was 0.00496 (inactive) and the outcome [8] was “inactive”. For the same compound, the inhibition [9] was 31.2% (inactive).

For C=CCn1c(N)c(C(=O)Nc2ccccc2)c2nc3ccccc3nc21, the cell count [1] was 628, the inhibition [1] was 9.1% (inactive) and the inhibition [2] was -27.4% (inactive). For the same compound, the nuclei count [2] was 121%, the z-score [3, 10] was 1.06 and the z-score [3, 11] was -1.1. The z-score [3, 12] was -0.334, the inhibition [4] was 9.07% (inactive) and the fluorescence slope [5] was -0.398 (inactive). The NADPH fluorescence slope [6] was -1.8e-05 (inactive), the fluorescence slope [7] was 0.00512 (inactive) and the outcome [8] was “active; no signal in intestine only”. The inhibition [9] was 59.2% (active).

With Nc1ccc2c3c(cccc13)CC2 the cell count [1] was 400, the inhibition [1] was -4.5% (inactive) and the inhibition [2] was -74% (inactive). It also gave a nuclei count [2] of 108%, a z-score [3, 10] of 0.938 and a z-score [3, 11] of 0.125. For the same compound, the z-score [3, 12] was -0.141, the inhibition [4] was 9.37% (inactive) and the fluorescence slope [5] was -0.281 (inactive). The NADPH fluorescence slope [6] was -2.2e-05 (inactive), the fluorescence slope [7] was 0.00407 (inactive) and the outcome [8] was “inactive”. For the same compound, the inhibition [9] was -6.34% (inactive).

With CCCCN1C(=O)C(O)=C(C(C)=O)C1c1ccc(OC)cc1OC (centres undefined) the cell count [1] was 479, the inhibition [1] was -4.2% (inactive) and the inhibition [2] was -323% (inactive). It also gave a nuclei count [2] of 189%, a z-score [3, 10] of 0.403 and a z-score [3, 11] of -0.372. For the same compound, the z-score [3, 12] was 1.98, the inhibition [4] was -7.28% (inactive) and the fluorescence slope [5] was -0.464 (inactive). The NADPH fluorescence slope [6] was -4.3e-05 (inactive), the fluorescence slope [7] was 0.00466 (inactive) and the outcome [8] was “inactive”. For the same compound, the inhibition [9] was -3.96% (inactive).

With CCCOC(=O)CSC1=C(C#N)C(c2ccc3c(c2)OCO3)CC(=O)N1 (centres undefined) the cell count [1] was 674, the inhibition [1] was -6.1% (inactive) and the inhibition [2] was -91.1% (inactive). It also gave a nuclei count [2] of 161%, a z-score [3, 10] of 0.796 and a z-score [3, 11] of -0.679. The z-score [3, 12] was -1.26, the inhibition [4] was -7.86% (inactive) and the fluorescence slope [5] was -0.487 (inactive). The NADPH fluorescence slope [6] was -6.2e-05 (inactive), the fluorescence slope [7] was 0.00536 (inactive) and the outcome [8] was “inactive”. The inhibition [9] was 6.85% (inactive).

With N#CCCN(C(=O)c1ccco1)c1ccccc1 the cell count [1] was 600, the inhibition [1] was 3.1% (inactive) and the inhibition [2] was -91% (inactive). For the same compound, the nuclei count [2] was 128%, the z-score [3, 10] was 0.6 and the z-score [3, 11] was -1.06. For the same compound, the z-score [3, 12] was -0.443, the inhibition [4] was 1.42% (inactive) and the fluorescence slope [5] was -0.462 (inactive). The NADPH fluorescence slope [6] was -0.000111 (inactive), the fluorescence slope [7] was 0.00534 (inactive) and the outcome [8] was “inactive”. For the same compound, the inhibition [9] was -5.86% (inactive).

In the case of Nc1nnnn1N=C1CCCCC1, the cell count [1] is reported as 662, the inhibition [1] is reported as -3.4% (inactive) and the inhibition [2] is reported as -120% (inactive). The nuclei count [2] was 170%, the z-score [3, 10] was 0.907 and the z-score [3, 11] was -0.604. The z-score [3, 12] was -0.484, the inhibition [4] was -2.29% (inactive) and the fluorescence slope [5] was -0.493 (inactive). For the same compound, the NADPH fluorescence slope [6] was -3.7e-05 (inactive), the fluorescence slope [7] was 0.00643 (inactive) and the outcome [8] was “inactive”. For the same compound, the inhibition [9] was 2.87% (inactive).

For COc1ccc(-c2nn(C)c(=O)c3ccccc23)cc1NS(C)(=O)=O, the cell count [1] was 373, the inhibition [1] was -6.1% (inactive) and the inhibition [2] was -7.8% (inactive). The nuclei count [2] was 104%, the z-score [3, 10] was -0.517 and the z-score [3, 11] was 0.9. For the same compound, the z-score [3, 12] was -0.714, the inhibition [4] was 11.9% (inactive) and the fluorescence slope [5] was -0.509 (inactive). The NADPH fluorescence slope [6] was 1.7e-05 (inactive), the fluorescence slope [7] was 0.00473 (inactive) and the outcome [8] was “inactive”. The inhibition [9] was -10.8% (inactive).

In the case of Cc1cc(=O)n(CCC(=O)O)c2ccccc12, the cell count [1] is reported as 722, the inhibition [1] is reported as -2.6% (inactive) and the inhibition [2] is reported as -33.8% (inactive). It also gave a nuclei count [2] of 175%, a z-score [3, 10] of 1.44 and a z-score [3, 11] of -0.504. For the same compound, the z-score [3, 12] was -1.75, the inhibition [4] was 5.95% (inactive) and the fluorescence slope [5] was -0.48 (inactive). The NADPH fluorescence slope [6] was -8.8e-05 (inactive), the fluorescence slope [7] was 0.0062 (inactive) and the outcome [8] was “inactive”. The inhibition [9] was -13% (inactive).

For Cc1cc2c(c(=O)o1)C(CC(C)C)C(C#N)=C(N)O2 (centres undefined), the cell count [1] was 703, the inhibition [1] was 2% (inactive) and the inhibition [2] was -144% (inactive). For the same compound, the nuclei count [2] was 167%, the z-score [3, 10] was -0.228 and the z-score [3, 11] was -0.296. For the same compound, the z-score [3, 12] was -0.119, the inhibition [4] was -1.12% (inactive) and the fluorescence slope [5] was -0.436 (inactive). The NADPH fluorescence slope [6] was -5.8e-05 (inactive), the fluorescence slope [7] was 0.00457 (inactive) and the outcome [8] was “inactive”. The inhibition [9] was 3.4% (inactive).

For Cc1c(Cl)cccc1N1C(=O)C2ON(c3ccccc3)C(c3cccnc3)C2C1=O (centres undefined), the cell count [1] was 542, the inhibition [1] was -6.8% (inactive) and the inhibition [2] was 9.6% (inactive). It also gave a nuclei count [2] of 83.2%, a z-score [3, 10] of 0.393 and a z-score [3, 11] of 0.964. The z-score [3, 12] was -1.74, the inhibition [4] was 6.04% (inactive) and the fluorescence slope [5] was -0.497 (inactive). The NADPH fluorescence slope [6] was -1.3e-05 (inactive), the fluorescence slope [7] was 0.00557 (inactive) and the outcome [8] was “inactive”. For the same compound, the inhibition [9] was 20% (inactive).

In the case of COc1ccc(NC(=O)c2c(C)cc(=O)oc2C)c(OC)c1, the cell count [1] is reported as 631, the inhibition [1] is reported as 3.2% (inactive) and the inhibition [2] is reported as 11.9% (inactive). For the same compound, the nuclei count [2] was 111%, the z-score [3, 10] was 0.599 and the z-score [3, 11] was -0.258. The z-score [3, 12] was 0.577, the inhibition [4] was -7.67% (inactive) and the fluorescence slope [5] was -0.454 (inactive). The NADPH fluorescence slope [6] was -3.9e-05 (inactive), the fluorescence slope [7] was 0.00518 (inactive) and the outcome [8] was “inactive”. For the same compound, the inhibition [9] was -7.06% (inactive).

For CC1CCN(c2ncnc3c2cnn3Cc2ccc(Cl)cc2)CC1, the cell count [1] was 549, the inhibition [1] was -8.1% (inactive) and the inhibition [2] was 2.1% (inactive). The nuclei count [2] was 135%, the z-score [3, 10] was -0.011 and the z-score [3, 11] was 0.63. For the same compound, the z-score [3, 12] was 0.724, the inhibition [4] was 13.9% (inactive) and the fluorescence slope [5] was -0.348 (inactive). The NADPH fluorescence slope [6] was -1.7e-05 (inactive), the fluorescence slope [7] was 0.00585 (inactive) and the outcome [8] was “inactive”. For the same compound, the inhibition [9] was 4.22% (inactive).
